Hits are enriched below; roughly 1.9% of the tested compounds scored in any of these assays.
NPY Y2 blocker = antagonists of human neuropeptide Y receptor Y2 | P49146 | NPY-Y2 expressing cells, antagonist mode | inhibition, % at 2.7 µM | actives 0.99% (n = 140,000)
Target sequence (P49146 whole entry, looked up): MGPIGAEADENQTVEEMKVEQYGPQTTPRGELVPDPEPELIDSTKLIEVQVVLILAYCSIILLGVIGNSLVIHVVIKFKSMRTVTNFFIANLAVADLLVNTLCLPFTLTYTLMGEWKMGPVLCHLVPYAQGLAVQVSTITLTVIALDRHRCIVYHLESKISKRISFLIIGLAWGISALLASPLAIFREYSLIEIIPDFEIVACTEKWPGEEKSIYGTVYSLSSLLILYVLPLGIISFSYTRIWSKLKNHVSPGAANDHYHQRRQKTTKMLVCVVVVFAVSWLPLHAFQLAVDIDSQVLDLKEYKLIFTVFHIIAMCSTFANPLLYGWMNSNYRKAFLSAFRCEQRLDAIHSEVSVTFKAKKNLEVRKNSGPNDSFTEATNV
NPY-Y1 antag = NPY-Y1 (human) receptor antagonism; P25929; actives 1% (n = 200,000); inhibition, % at 3.6 µM; HEK293-CNG Y1 cells, membrane potential fluorescence; NPY at EC95, then isoproterenol; AID 1040;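 active means inhibition above the campaign mean inhibition of all tested compounds plus 3 SD, cut at about 20% in these data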
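Assay system: HEK293 cells with Y1 receptor plus CNG channel | Probe or stimulus: NPY (25 nM), isoproterenol (1 µM), Ro 20-1724 (25 µM) | Timing: Compound incubation 1 h at room temperature, readout 45 min post-stimulation | Measured by: Membrane-potential fluorescent dye readout | Benchmarks: High control isoproterenol alone, low control NPY with isoproterenol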
NPY1 pot ag = potentiates or activates human NPY-Y1 receptor. NPY-Y1 expressing cells, potentiator/agonist activation. P25929. activation, % at 3.6 µM. AID 1304. actives 0.37% (n = 220,000); in the data active means activation above about 33%, passing the limit was not always enough;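 further: cells stimulated with NPY at EC10 then isoproterenol at EC100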
NPY-Y2 PAM-ag = human NPY-Y2 potentiation or agonism, primary screen; P49146; cells expressing NPY-Y2, potentiator/agonist read-out; activation, % at 3.6 µM; actives 0.45% (n = 220,000); AID 1359; in the data active means activation above about 27%;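 further: cells stimulated with NPY near EC25 plus isoproterenol at EC100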
NPY-Y1 ant conf = human NPY-Y1 antagonism, confirmation. shares compounds with NPY-Y1 antag. HEK293-CNG NPY-Y1, membrane potential fluorescence, cAMP; NPY challenge against isoproterenol-raised cAMP. inhibition, % at 3.6 µM. actives 21% (n = 1,200). AID 1254; in the data active means inhibition above about 20%
NPY-Y2 antag ct = antagonizes human NPY-Y2, counter-screen to NPY-Y1 antagonists; shares compounds with NPY-Y1 antag; HEK293 NPY-Y2 CNG membrane potential fluorescence, antagonism; cells given NPY, then isoproterenol; inhibition, % at 3.6 µM; actives 28% (n = 1,200); AID 1255
Each line names hits and unclear results; the compound was inactive in the other large screens (follow-up assays come after a bar, where shown). Unless noted, no stated cut-off is given here; in the data, active means inhibition above about 17%; inactive means the rest.

CC(C)=C(NC(=O)c1ccccc1)C(=O)Nc1cccc(C(=O)O)c1	none (no result: NPY Y2 blocker)
CCCOC(=O)C(C)n1c(-c2ccccc2)nc2ccccc2c1=O (stereo not given)	NPY-Y1 antag 33 | NPY-Y1 ant conf inactive | NPY-Y2 antag ct inactive
CCCCN(C)C(=O)Cc1c(OC)ccc2cc(Br)ccc12	NPY-Y1 antag 21 | NPY-Y1 ant conf inactive | NPY-Y2 antag ct inactive
COc1ccc(N/N=C(\C=N\O)C(=O)c2ccc(OC)cc2)cc1	NPY-Y1 antag 32 | NPY-Y1 ant conf inactive | NPY-Y2 antag ct inactive
COc1ccc(-c2c[n+](CC(=O)OC3CC(C)CCC3C(C)C)c3n2CCC3)cc1 (stereo not given)	NPY-Y1 antag 75.4 (no result: NPY Y2 blocker) | NPY-Y1 ant conf 61.1 | NPY-Y2 antag ct 34.9
COc1ccccc1NC(=O)COC(=O)/C=C/c1ccc2c(c1)OCO2	NPY-Y1 antag 27 (no result: NPY Y2 blocker) | NPY-Y1 ant conf inactive | NPY-Y2 antag ct inactive
Cc1ccc(NC(=O)C(=O)NCc2ccncc2)cc1	none (no result: NPY Y2 blocker)
COc1cccc(/C=C/C(=O)Nc2ccc3c(c2)OCCO3)c1OC	none (no result: NPY Y2 blocker)
COc1ccc(/C=N/NC(=O)c2ccncc2)cc1CSc1nc2ccccc2s1	none
CCC(Sc1ncnc2sc(C)c(C)c12)C(=O)OC (stereo not given)	NPY-Y1 antag 26 | NPY-Y1 ant conf inactive | NPY-Y2 antag ct inactive
Fc1ccccc1C1c2[nH]c3ccccc3c2CCN1Cc1cccn1-c1ncccn1 (stereo not given)	NPY-Y1 antag 29.2 (no result: NPY Y2 blocker) | NPY-Y1 ant conf inactive | NPY-Y2 antag ct inactive
CCCCOc1ccc(CC(=O)NO)cc1	NPY-Y1 antag 38 | NPY-Y1 ant conf inactive | NPY-Y2 antag ct inactive
COc1cc(C(=O)NCCc2ccc(S(=O)(=O)N3CCCC3)cc2)cc(OC)c1OC	none (no result: NPY Y2 blocker)
CCCn1c(NC(=O)c2ccc(Cl)c(S(=O)(=O)N3CCCC3)c2)nc2ccccc21	NPY-Y1 antag 22 | NPY-Y1 ant conf inactive | NPY-Y2 antag ct 22
COc1ccc(CSc2ncnc3sccc23)cc1F	none (no result: NPY Y2 blocker)
Cc1cc(C(C)(C)C)oc1C(=O)N(CC(=O)NC1CCCC1)c1c(C)cccc1C	none
CC(C)(C)C(=O)N1N=C(c2ccc(NS(C)(=O)=O)cc2)CC1c1cccs1 (stereo not given)	none (no result: NPY Y2 blocker)
CC(=O)Nc1ccc(NC(=O)C(C)Sc2nnc(-c3cccs3)o2)cc1 (stereo not given)	none (no result: NPY Y2 blocker, NPY-Y1 antag)
Cc1cc(C(=O)CSc2nc3ccccc3c(=O)n2C)c(C)n1CC1CCCO1 (stereo not given)	NPY-Y1 antag 27.4 (no result: NPY Y2 blocker) | NPY-Y1 ant conf 33.4 | NPY-Y2 antag ct inactive
CCN(CC)C(=O)CSc1nc2c(sc(=S)n2-c2ccccc2)c(=O)[nH]1	none (no result: NPY Y2 blocker)
N=C1C(c2nc3ccccc3s2)=C(O)CN1NC(=O)c1c[nH]c2ccccc12	NPY-Y1 antag 28 (no result: NPY Y2 blocker) | NPY-Y1 ant conf 26 | NPY-Y2 antag ct 28
N#CCCNc1c(Cl)cc(Cl)cc1C(=O)O	none
CCOC(=O)N1CCN(Cc2cc(Cl)c3cccnc3c2O)CC1	none (no result: NPY Y2 blocker)
CCc1[nH]nc2c1C(c1ccc(C)o1)C(C#N)=C(N)O2 (stereo not given)	none (no result: NPY Y2 blocker)
O=C(NCc1ccco1)c1nc(-c2ccc(F)cc2)no1	NPY-Y1 antag 24.4 (no result: NPY Y2 blocker) | NPY-Y1 ant conf inactive | NPY-Y2 antag ct inactive
Cc1[nH]nc(SCC(=O)NC2CCCCC2)c1[N+](=O)[O-]	none (no result: NPY Y2 blocker)
Cc1c(CN(C)C)c2c(n1C)C(=O)c1ccc(Br)cc1-2	none
CCc1ccc2[nH]c(=O)c(CN(CCN(CC)CC)C(=S)NCc3ccco3)cc2c1	NPY-Y1 antag 21.9 (no result: NPY Y2 blocker) | NPY-Y1 ant conf inactive | NPY-Y2 antag ct inactive
CCN1/C(=C/C(C)=C/c2sc3ccccc3[n+]2CC)Sc2ccccc21	NPY-Y1 antag 106 (no result: NPY Y2 blocker) | NPY-Y1 ant conf 79 | NPY-Y2 antag ct 53
CCOC(=O)N/N=C(\c1ccccc1)C(O)c1ccccc1 (stereo not given)	none (no result: NPY Y2 blocker)
CC1CC1C(=O)Nc1nc(-c2ccc(Cl)s2)cs1 (stereo not given)	NPY-Y1 antag 25 (no result: NPY Y2 blocker) | NPY-Y1 ant conf inactive | NPY-Y2 antag ct inactive
CCOc1ccc(NC(=S)N2CCn3c(nc4ccccc43)C2)cc1	none (no result: NPY Y2 blocker)
Cc1ccccc1-c1nnn(CC(=O)NCc2ccc3c(c2)OCO3)n1	NPY-Y1 antag 22 | NPY-Y1 ant conf inactive | NPY-Y2 antag ct inactive
On1nnc2c3ccccc3c3ccccc3c21	none (no result: NPY Y2 blocker)
Cc1ccc(Cl)cc1N1CCN(C(c2cccnc2)c2nnnn2C2CCCCC2)CC1 (stereo not given)	none
COc1cc(C(=O)N/N=C/c2sccc2C)cc(OC)c1OC	NPY-Y1 antag 50.2 (no result: NPY Y2 blocker) | NPY-Y1 ant conf inactive | NPY-Y2 antag ct inactive
CCc1sc(C(=O)Nc2cc(Cl)ccc2N2CCCCC2)cc1C	NPY-Y1 antag 21 | NPY-Y1 ant conf inactive | NPY-Y2 antag ct inactive
O=C(CCCCN1CCCCC1)c1ccc2c(c1)Cc1ccccc1-2	NPY-Y1 antag 24 (no result: NPY Y2 blocker) | NPY-Y1 ant conf inactive | NPY-Y2 antag ct inactive
CCCC(C)C(=O)OCC(=O)Nc1ccc(Br)cc1 (stereo not given)	none (no result: NPY Y2 blocker)
Fc1cccc2sc(N3CCCC3)nc12	none (no result: NPY Y2 blocker)
Cc1ccc(NC(=O)C(NC2CCCC2)c2ccccc2)cc1Cl (stereo not given)	none (no result: NPY Y2 blocker)
COc1cc(CNc2ccccc2Oc2cc(=O)n(C)c(=O)n2C)cc(OC)c1OC	NPY-Y1 antag 36 | NPY-Y1 ant conf inactive | NPY-Y2 antag ct inactive
O=C(NCc1nc(-c2ccccc2)no1)c1ccc2c(c1)OCO2	NPY-Y1 antag 22.1 | NPY-Y1 ant conf inactive | NPY-Y2 antag ct inactive
Cc1ccc(COC(=O)c2nn(-c3ccccc3)nc2N)cc1	NPY-Y1 antag 29 (no result: NPY Y2 blocker) | NPY-Y1 ant conf 23 | NPY-Y2 antag ct inactive
N=c1n(CCN2CCCC2)c2ccccc2n1CC(O)c1ccc(Cl)c(Cl)c1 (stereo not given)	NPY-Y1 antag 43 (no result: NPY Y2 blocker) | NPY-Y1 ant conf inactive | NPY-Y2 antag ct 29
Cc1cc(N2CCN(c3cccc(C)c3C)CC2)nc(-c2ccccc2)n1	NPY-Y1 antag 21 | NPY-Y1 ant conf 22 | NPY-Y2 antag ct 17
CCCNNC(=O)C(O)(c1cccc(C)c1)c1cccc(C)c1	NPY-Y1 antag 26 | NPY-Y1 ant conf inactive | NPY-Y2 antag ct inactive
O=C(Nc1nnc(C2=COCCO2)o1)c1ccc(Cc2ccccc2)cc1	NPY-Y1 antag 22 (no result: NPY Y2 blocker) | NPY-Y1 ant conf inactive | NPY-Y2 antag ct inactive
Cc1ccc(C(=O)Nc2cc(Cl)ccc2N2CCCCC2)s1	none
COc1ccc(-n2c(C)cc(C(=O)CN3C(=O)c4ccccc4C3=O)c2C)cc1	none
CCOc1ccccc1NC(=O)c1ccccc1-c1nc(-c2ccccc2OC)no1	NPY-Y1 antag 42.5 | NPY-Y1 ant conf 23.5 | NPY-Y2 antag ct 22.8

Source: PubChem BioAssay
